Holding throughout (format): functional
The test system of experiment [1] is Haemonchus contortus. The experiment can be described thus: Lethal dose against Haemonchus contortus using NemaTox assay. The method, boiled down:
(§1)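 Larval development assay in agar matrix: 80–100 nematode eggs per well with compound at twofold serial dilutions from 100 μg/mL downward; wells supplemented with nutrient medium, incubated at 26 °C until control larvae reached the L3 stage. Day 5 qualitative larval assessment; LD99 taken as lowest concentration inhibiting development in 99% of larvae present.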

The subject of experiment [2] is Haemonchus contortus. The experiment can be described thus: Lethal dose against Haemonchus contortus CAVR (ivermectin resistant) using NemaTox assay. The method, boiled down: as §1
Experiment [3] deals with Haemonchus contortus. As to the kind of experiment: Lethal dose against Haemonchus contortus VSRG (benzimidazole resistant) using NemaTox assay. An outline of the steps: as §1
Experiment [4] has as its system Haemonchus contortus. The experiment can be described thus: Lethal dose against Haemonchus contortus Lawes ( levamisole and benzimidazole resistant) using NemaTox assay. The method, boiled down: as §1
The test system of experiment [5] is Teladorsagia circumcincta. As to the kind of experiment: Lethal dose against Ostertagia circumcincta using NemaTox assay. The method, boiled down:
as §1

Experiment [6] has as its system Trichostrongylus colubriformis. As to the kind of experiment: Lethal dose against Trichostrongylus colubriformis using NemaTox assay. The method, boiled down: as §1
Experiment [7] deals with Haemonchus contortus. The experiment can be described thus: Lethal dose against Haemonchus contortus (susceptible) using NemaTox assay. An outline of the steps:
as §1

The structures appear in SMILES notation.

Regarding `COc1cc(Cl)nc2ccccc12`, in the experiment on Haemonchus contortus [1], the LD99 was 25 µg/mL.
As for `COc1cc(OC)c2cc(Cl)ccc2n1`, the LD99 in the experiment on Haemonchus contortus [2] is 6.3 µg/mL; with Haemonchus contortus [3] it was 13 µg/mL; with Haemonchus contortus [4] it was 8.8 µg/mL; in the experiment with Haemonchus contortus [1] it was 12.5 µg/mL; in experiment [5] it was 13 µg/mL; in experiment [6] it was 25 µg/mL. This compound returned an LD99 in the experiment on Haemonchus contortus [7] of 13 µg/mL.
For `COc1nc2ccccc2c(OC)c1-c1ccccc1`, the LD99 with Haemonchus contortus [1] turned out to be 25 µg/mL.
As to `COc1cc(OC)c2c(C)cc(C)cc2n1`, the LD99 in the experiment on Haemonchus contortus [1] was 25 µg/mL.
In the case of `COc1cc(OC)c2cccc(-c3ccccc3)c2n1`, the LD99 with Haemonchus contortus [2] came out at 3.1 µg/mL; in the experiment with Haemonchus contortus [3], 4.4 µg/mL; in the experiment with Haemonchus contortus [4], 6.3 µg/mL; in the experiment on Haemonchus contortus [1], 12.5 µg/mL; in experiment [5], 6.3 µg/mL; in experiment [6], 50 µg/mL. The LD99 with Haemonchus contortus [7] was 6.3 µg/mL.
For `COc1ccc(-c2cccc3c(OC)cc(OC)nc23)cc1`, the LD99 with Haemonchus contortus [2] amounted to 3.1 µg/mL; with Haemonchus contortus [3], 6.3 µg/mL; in the experiment with Haemonchus contortus [4], 3.1 µg/mL; in the experiment on Haemonchus contortus [1], 12.5 µg/mL; in experiment [5] it was 3.1 µg/mL; in experiment [6] it was 6.3 µg/mL. Also, in the experiment on Haemonchus contortus [7], the LD99 was 6.3 µg/mL.
With `COc1ccc(-c2ccc3nc(OC)cc(OC)c3c2)cc1`, the LD99 turned out to be 1.6 µg/mL in the experiment on Haemonchus contortus [2]; 2.2 µg/mL with Haemonchus contortus [3]; 1.6 µg/mL in the experiment with Haemonchus contortus [4]; 3.1 µg/mL in the experiment on Haemonchus contortus [1]; 3.1 µg/mL in experiment [5]; 3.1 µg/mL in experiment [6]. In the experiment on Haemonchus contortus [7], this compound showed an LD99 of 3.1 µg/mL.
For the compound `COc1cc(OC)c2cc(-c3ccccc3)ccc2n1`, the LD99 in the experiment on Haemonchus contortus [2] is 3.1 µg/mL; in the experiment with Haemonchus contortus [3], 3.1 µg/mL; in the experiment on Haemonchus contortus [4] it was 3.1 µg/mL; in the experiment with Haemonchus contortus [1], 3.1 µg/mL; in experiment [5], 3.1 µg/mL; in experiment [6], 6.3 µg/mL. The compound also gave an LD99 in the experiment with Haemonchus contortus [7] of 3.1 µg/mL.
`c1ccc([C@H]2CN3CCSC3=N2)cc1` [LEVAMISOLE]: the LD99 in the experiment on Haemonchus contortus [2] is 0.78 µg/mL; in the experiment with Haemonchus contortus [3], 1.6 µg/mL; in the experiment on Haemonchus contortus [4], greater than 100 µg/mL; in the experiment on Haemonchus contortus [7] it was 1.6 µg/mL.
On to `c1ccc2[nH]c(-c3cscn3)nc2c1` [THIABENDAZOLE], for which the LD99 with Haemonchus contortus [2] came out at 0.16 µg/mL; in the experiment with Haemonchus contortus [3] it was 5 µg/mL; in the experiment on Haemonchus contortus [4] it was 5 µg/mL; with Haemonchus contortus [7], 0.16 µg/mL.

The record behind these values is ChEMBL document CHEMBL1140400, “Synthesis and anthelmintic properties of arylquinolines with activity against drug-resistant nematodes” (2005).
